Measurements published in ChEMBL document CHEMBL2163315, “Synthesis and SAR of geminal substitutions at the C5' carbosugar position of pyrimidine-derived HCV inhibitors” (Bioorg Med Chem Lett, 2012).

What was measured:
[1] = Cytotoxicity against human hepatoma cells assessed as inhibition of [methyl-14C]thymidine incorporation in DNA after 3 days by scintillation proximity assay; format: cell-based; conditions: for CC50 at 72 h: human hepatoma cells
In short: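 Replicon cells seeded in scintillating microplates one day before treatment. Various inhibitor concentrations added in triplicate together with [methyl-14C]-thymidine (final 0.5 µCi/mL media) and incubated three days. Incorporated label read by scintillation proximity counting. DNA CC50 is the concentration giving 50% inhibition of thymidine incorporation relative to vehicle-treated cells.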

[2] = Oral bioavailability in rat at 10 mg/kg; format: ADME, organism-based; conditions: in vivo
[3] = AUC (0 to 24 hrs) in dog at 3 mg/kg, po; format: ADME, organism-based, Canis lupus familiaris; set-up: time < 24 hr, dose 3 mg/kg, route oral; conditions: plasma
In short: (§1)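 Oral dosing at 3 mpk to dog and monkey. Plasma exposure monitored over 0–24 h.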

Hepatitis C virus = experiment: Antiviral activity against Hepatitis C virus genotype 1b Con1 infected in human hepatoma cells assessed as inhibition of viral RNA replication by subgenomic replicon assay; format: functional, organism-based, Hepacivirus hominis; conditions: genotype 1b Con 1
In short: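 Subgenomic 1b-Con1 replicon cells seeded at 5000 cells/well one day before dosing. Compound in DMSO added as 10 serial twofold dilutions in triplicate (final 0.5% DMSO, 10% FBS). Cells harvested three days post dosing. Replicon RNA quantified by real-time RT-PCR (Taqman), normalised to GAPDH RNA as endogenous control. EC50 calculated from the dose-response.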

[4] = Cytotoxicity against human hepatoma cells assessed as effect on cellular GAPDH RNA level; format: cell-based
[5] = Oral bioavailability in cynomolgus monkey at 3 mg/kg; format: ADME, organism-based, Macaca fascicularis; conditions: in vivo
[6] = Drug uptake in rat liver at 10 mg/kg, po after 6 hrs; format: ADME, organism-based; set-up: dose 10 mg/kg, route oral; conditions: read-out: Drug uptake
In short: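 Rats dosed orally at 10 mpk. Compound concentration in liver measured at 6 h.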

[7] = AUC (0 to 24 hrs) in cynomolgus monkey at 3 mg/kg, po; format: ADME, organism-based, Macaca fascicularis; set-up: time < 24 hr, dose 3 mg/kg, route oral; conditions: plasma; in short: as §1
[8] = Oral bioavailability in dog at 3 mg/kg; format: ADME, organism-based, Canis lupus familiaris; conditions: in vivo
[9] = AUC (0 to 24 hrs) in rat at 10 mg/kg, po; format: ADME, organism-based; set-up: time < 24 hr, dose 10 mg/kg, route oral; conditions: plasma
In short: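 Oral dosing to rats at 10 mpk. Plasma exposure monitored over 0–24 h.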

[10] = Cytotoxicity against human hepatoma cells after 3 days by MTS assay; format: cell-based
In short: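 Replicon cells treated the same way as in the replicon activity assay (DMSO vehicle, 10% FBS, 3 days). Viability read three days post dosing by MTS (CellTiter 96 Aqueous One). CC50 is the concentration giving 50% inhibition relative to vehicle-treated cells.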

[11] = AUC (0 to 6 hrs) in rat at 10 mg/kg, po; format: ADME, organism-based; set-up: time < 6 hr, dose 10 mg/kg, route oral; conditions: plasma
In short: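 Single oral dose of 10 mpk given to rats, as HCl salt. Plasma exposure expressed as AUC over 0–6 h.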

| bioavailability [2] [%] | AUC(0-t) at 24 h [3] [µM·h] | EC50 (Hepatitis C virus) [µM] | bioavailability [5] [%] | concentration at 6 h [6] [ng/g] | AUC(0-t) at 24 h [7] [µM·h] | bioavailability [8] [%] | AUC(0-t) at 24 h [9] [µM·h] | AUC(0-t) at 6 h [11] [µM·h] | Structure (SMILES) | CC50 at 72 h [1] [µM] | CC50 [4] [µM] | CC50 at 72 h [10] [µM] | CC25 ([1]; 72 h) [µM] |
| --- | --- | --- | --- | --- | --- | --- | --- | --- | --- | --- | --- | --- | --- |
| 81 | 4.2 | 0.02 | 50 | 900 | 10 | 50 | 18 | – | COC[C@@H](C)Nc1nc(C)c(-c2nc3c(C)nccc3s2)c(N[C@@H]2C[C@H](C(C)(C)O)[C@@H](O)[C@H]2O)n1 | 25 | > 3 | > 3 | – |
| 58 | 3.2 | 0.02 | 45 | 1300 | 13 | 56 | 6.7 | – | CO[C@H](C)CNc1nc(C)c(-c2nc3c(C)nccc3s2)c(N[C@@H]2C[C@H](C(C)(C)O)[C@@H](O)[C@H]2O)n1 | 25 | > 25 | > 25 | – |
| – | – | 0.004 | – | 1800 | – | – | – | 9.9 | Cc1nc(NCC2CCCCO2)nc(N[C@@H]2C[C@H](C(C)(C)O)[C@@H](O)[C@H]2O)c1-c1nc2c(C)nccc2s1 (stereo partly drawn) | – | > 25 | > 25 | 3 |
| – | – | 0.008 | – | – | – | – | – | 1.6 | CSCCNc1nc(C)c(-c2nc3c(C)nccc3s2)c(N[C@@H]2C[C@H](C(C)(C)O)[C@@H](O)[C@H]2O)n1 | – | > 25 | > 25 | – |
| – | – | 0.02 | – | – | – | – | – | 0.7 | COCC1(CNc2nc(C)c(-c3nc4c(C)nccc4s3)c(N[C@@H]3C[C@H](C(C)(C)O)[C@@H](O)[C@H]3O)n2)CC1 | – | > 25 | > 25 | – |
| – | – | 0.004 | – | – | – | – | – | 0.4 | Cc1nc(NCc2c(F)cc(F)cc2F)nc(N[C@@H]2C[C@H](C(C)(C)O)[C@@H](O)[C@H]2O)c1-c1nc2c(C)nccc2s1 | – | > 25 | > 25 | – |
| – | – | 0.18 | – | – | – | – | – | 1.2 | Cc1nc(N[C@H](C)c2ccc(OC(F)(F)F)cc2)nc(N[C@@H]2C[C@H](C(C)(C)O)[C@@H](O)[C@H]2O)c1-c1nc2c(C)nccc2s1 | – | > 25 | > 25 | – |
| – | – | 0.01 | – | – | – | – | – | 1.8 | Cc1nc(NCC(F)(F)F)nc(N[C@@H]2C[C@H](C(C)(C)O)[C@@H](O)[C@H]2O)c1-c1nc2c(C)nccc2s1 | – | 20 | > 12 | – |
| – | – | 0.13 | – | – | – | – | – | – | Cc1nc(NCCN(C)C)nc(N[C@@H]2C[C@H](C(C)(C)O)[C@@H](O)[C@H]2O)c1-c1nc2c(C)nccc2s1 | – | 7 | 12 | – |
| – | – | 0.02 | – | – | – | – | – | 0.2 | Cc1nc(NCCN2CCOCC2)nc(N[C@@H]2C[C@H](C(C)(C)O)[C@@H](O)[C@H]2O)c1-c1nc2c(C)nccc2s1 | – | > 25 | > 25 | – |
| – | – | – | – | – | – | – | – | – | Cc1nc(NCC2CC2)nc(N[C@@H]2C[C@H](CO)[C@@H](O)[C@H]2O)c1-c1nc2cnccc2s1 | – | 3 | – | – |
| – | – | 0.02 | – | – | – | – | – | 1.3 | Cc1nc(NCC2CC2)nc(N[C@@H]2C[C@H]([C@H](C)O)[C@@H](O)[C@H]2O)c1-c1nc2cnccc2s1.Cl | – | 18 | 13 | – |
| – | – | 0.02 | – | – | – | – | – | 8.5 | Cc1nc(NCC2CC2)nc(N[C@@H]2C[C@H](C(C)(C)O)[C@@H](O)[C@H]2O)c1-c1nc2cnccc2s1.Cl | – | > 12 | > 12 | – |
| – | – | 0.03 | – | – | – | – | – | 11 | Cc1nc(N[C@H](C)C2CC2)nc(N[C@@H]2C[C@H](C(C)(C)O)[C@@H](O)[C@H]2O)c1-c1nc2cnccc2s1 | – | > 25 | 25 | – |
| – | – | 0.05 | – | – | – | – | – | 1.3 | COCCNc1nc(C)c(-c2nc3cnccc3s2)c(N[C@@H]2C[C@H](C(C)(C)O)[C@@H](O)[C@H]2O)n1 | – | > 25 | > 25 | – |
| 39 | 4.9 | 0.02 | 6 | 9500 | 0.3 | 66 | 10 | – | Cc1nc(NCC2CC2)nc(N[C@@H]2C[C@H](C(C)(C)O)[C@@H](O)[C@H]2O)c1-c1nc2c(C)nccc2s1 | 25 | > 25 | > 25 | – |
| 54 | 2.1 | 0.02 | 4 | 13700 | 0.5 | 32 | 19 | – | Cc1nc(N[C@H](C)C2CC2)nc(N[C@@H]2C[C@H](C(C)(C)O)[C@@H](O)[C@H]2O)c1-c1nc2c(C)nccc2s1 | > 25 | > 25 | > 25 | – |
| 49 | 0.9 | 0.02 | 46 | 1900 | 3.7 | 18 | 16 | – | COCCNc1nc(C)c(-c2nc3c(C)nccc3s2)c(N[C@@H]2C[C@H](C(C)(C)O)[C@@H](O)[C@H]2O)n1 | 7 | > 25 | > 25 | – |
| – | – | 0.005 | – | – | – | – | – | 10 | CCC(O)(CC)[C@H]1C[C@@H](Nc2nc(NCC3CC3)nc(C)c2-c2nc3c(C)nccc3s2)[C@H](O)[C@@H]1O | – | > 6 | > 6 | – |
| – | – | 0.01 | – | – | – | – | – | 1.4 | CCC(O)(CC)[C@H]1C[C@@H](Nc2nc(NCCOC)nc(C)c2-c2nc3c(C)nccc3s2)[C@H](O)[C@@H]1O | – | > 25 | > 25 | – |
| – | – | 0.004 | – | – | – | – | – | 1.6 | Cc1nc(NCC2CC2)nc(N[C@@H]2C[C@H](C3(O)CC3)[C@@H](O)[C@H]2O)c1-c1nc2c(C)nccc2s1 | – | > 25 | > 25 | – |
| – | – | 0.007 | – | – | – | – | – | 3.9 | COCCNc1nc(C)c(-c2nc3c(C)nccc3s2)c(N[C@@H]2C[C@H](C3(O)CC3)[C@@H](O)[C@H]2O)n1 | – | > 25 | 13 | – |
| – | – | 0.002 | – | – | – | – | – | – | COCC(O)(COC)[C@H]1C[C@@H](Nc2nc(NCC3CC3)nc(C)c2-c2nc3c(C)nccc3s2)[C@H](O)[C@@H]1O | 4 | > 6 | > 6 | – |
| – | – | 0.003 | – | – | – | – | – | – | CCOCCNc1nc(C)c(-c2nc3c(C)nccc3s2)c(N[C@@H]2C[C@H](C(O)(COC)COC)[C@@H](O)[C@H]2O)n1 | – | > 12 | 6 | – |
| – | – | 0.04 | – | – | – | – | – | – | Cc1nc(N)nc(N[C@@H]2C[C@H](C(C)(C)O)[C@@H](O)[C@H]2O)c1-c1nc2c(C)nccc2s1 | – | 4 | 6 | – |
| – | – | 0.05 | – | – | – | – | – | 58 | Cc1nc(NC2CC2)nc(N[C@@H]2C[C@H](C(C)(C)O)[C@@H](O)[C@H]2O)c1-c1nc2c(C)nccc2s1 | – | > 6 | > 6 | – |
| – | – | 0.09 | – | – | – | – | – | – | Cc1nc(N(C)CC2CC2)nc(N[C@@H]2C[C@H](C(C)(C)O)[C@@H](O)[C@H]2O)c1-c1nc2c(C)nccc2s1 | – | > 25 | 23 | – |
